From ChEMBL document CHEMBL5154715, “Phenolic Lipids Derived from Cashew Nut Shell Liquid to Treat Metabolic Diseases” (J Med Chem, 2022)
Calls of active or inactive are those of the source.

Legend:
Danio rerio [1] = experiment: In vivo agonist activity at human GFP-tagged PPARalpha in transgenic zebrafish assessed as increase in GFP expression in muscle at 5 uM measured after 14 hrs by microscopy
[2] = molecular target: T1, Peroxisome proliferator-activated receptor alpha (Mus musculus) (UniProt P23204); experiment: Agonist activity at human PPARalpha in mouse hepatocytes assessed as induction of cd36 mRNA expression at 50 uM incubated for 16 hrs by quantitative real-time PCR analysis; type: cell-based; conditions: Hepatocyte, filed as agonist
T1 sequence (whole entry): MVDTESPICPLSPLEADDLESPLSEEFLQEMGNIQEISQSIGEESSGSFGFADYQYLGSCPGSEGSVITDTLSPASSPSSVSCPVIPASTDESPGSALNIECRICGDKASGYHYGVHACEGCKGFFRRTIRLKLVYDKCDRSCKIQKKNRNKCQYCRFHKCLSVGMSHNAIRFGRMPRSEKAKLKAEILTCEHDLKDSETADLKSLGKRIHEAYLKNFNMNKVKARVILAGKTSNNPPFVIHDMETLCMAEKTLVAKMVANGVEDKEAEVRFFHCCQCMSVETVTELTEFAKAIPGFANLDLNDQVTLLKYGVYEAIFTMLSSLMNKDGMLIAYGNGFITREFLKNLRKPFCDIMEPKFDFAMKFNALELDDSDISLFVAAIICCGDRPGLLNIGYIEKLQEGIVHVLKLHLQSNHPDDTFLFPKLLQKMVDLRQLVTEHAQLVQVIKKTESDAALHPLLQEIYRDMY
Outline: (§1)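 Collagenase-perfused mouse primary hepatocytes from WT mice, plated 2 h in attachment medium, overnight in M199 with 5% charcoal-stripped FBS and 1 nM insulin. Treated next day in serum-free M199 with 50 μM compound for 16 h. RNA qPCR (SYBR Green), comparative Ct method.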

[3] = molecular target: T1, Peroxisome proliferator-activated receptor alpha (Mus musculus); experiment: Agonist activity at human PPARalpha in mouse hepatocytes assessed as induction of fabp1 mRNA expression at 50 uM incubated for 16 hrs by quantitative real-time PCR analysis; type: cell-based; conditions: Hepatocyte, filed as agonist
Outline: as §1

[4] = molecular target: T1, Peroxisome proliferator-activated receptor alpha (Mus musculus); experiment: Agonist activity at human PPARalpha in mouse hepatocytes assessed as induction of Fgf21 mRNA expression at 50 uM incubated for 16 hrs by quantitative real-time PCR analysis; type: cell-based; conditions: Hepatocyte, filed as agonist
Outline: as §1

Danio rerio [5] = experiment: In vivo agonist activity at human GFP-tagged PPARalpha in transgenic zebrafish assessed as increase in GFP expression in retina at 5 uM measured after 14 hrs by microscopy
Danio rerio [6] = experiment: In vivo agonist activity at human GFP-tagged PPARalpha in transgenic zebrafish assessed as increase in GFP expression in CNS at 5 uM measured after 14 hrs by microscopy
Danio rerio [7] = experiment: In vivo agonist activity at human GFP-tagged PPARalpha in transgenic zebrafish assessed as increase in GFP expression in epidermis at 5 uM measured after 14 hrs by microscopy
Danio rerio [8] = experiment: In vivo agonist activity at human GFP-tagged PPARalpha in transgenic zebrafish assessed as increase in GFP expression in heart at 5 uM measured after 14 hrs by microscopy
[9] = molecular target: T1, Peroxisome proliferator-activated receptor alpha (Mus musculus); experiment: Agonist activity at human PPARalpha in mouse hepatocytes assessed as induction of Pdk4 mRNA expression at 50 uM incubated for 16 hrs by quantitative real-time PCR analysis; type: cell-based; conditions: Hepatocyte, filed as agonist
Outline: as §1

Danio rerio [10] = experiment: In vivo agonist activity at human GFP-tagged PPARalpha in transgenic zebrafish assessed as increase in GFP expression in heart at 1.5 uM measured after 14 hrs by microscopy
Danio rerio [11] = experiment: In vivo agonist activity at human GFP-tagged PPARgamma in transgenic zebrafish assessed as increase in GFP expression in muscle at 1 uM measured after 14 days by microscopy; type: functional, organism-based; conditions: time 14.0 day
Danio rerio [12] = experiment: In vivo agonist activity at human GFP-tagged PPARalpha in transgenic zebrafish assessed as increase in GFP expression in yolk sac at 1.5 uM measured after 14 hrs by microscopy
Danio rerio [13] = experiment: In vivo agonist activity at human GFP-tagged PPARalpha in transgenic zebrafish assessed as increase in GFP expression in brain at 1.5 uM measured after 14 hrs by microscopy
Danio rerio [14] = experiment: In vivo agonist activity at human GFP-tagged PPARgamma in transgenic zebrafish assessed as increase in GFP expression in CNS at 1 uM measured after 14 days by microscopy; type: functional, organism-based; conditions: time 14.0 day
Danio rerio [15] = experiment: In vivo agonist activity at human GFP-tagged PPARalpha in transgenic zebrafish assessed as increase in GFP expression in muscle at 1.5 uM measured after 14 hrs by microscopy

Measured: Activity

Cc1cccc(Nc2cc(Cl)nc(SCC(=O)O)n2)c1C
not listed: Danio rerio [10] | Danio rerio [11] | Danio rerio [12] | Danio rerio [13] | Danio rerio [14] | Danio rerio [15]
active: all other assays above

Cc1cc(SCc2sc(-c3ccc(C(F)(F)F)c(F)c3)nc2C)ccc1OCC(=O)O
active: Danio rerio [10] | Danio rerio [11] | Danio rerio [12] | Danio rerio [13] | Danio rerio [14] | Danio rerio [15]
